ChEMBL document CHEMBL2069288, “Virtual screening leads to the discovery of novel non-nucleotide P2Y₁ receptor antagonists” (Bioorg Med Chem, 2012)
pIC50, pKi: −log10 of the molar value.

Tests used:
P2Y purinoceptor 1 [1] = molecular target: T1, P2Y purinoceptor 1 (Homo sapiens, UniProt P47900); assay: Displacement of [125I]MRS2500 from human P2Y1R expressed in Sf9 cell membrane
Procedure, shortened: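 Competition binding used membranes of Sf9 insect cells expressing hP2Y1R, with [125I]MRS2500 at approximately 0.2 nM.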

P2Y purinoceptor 1 [2] = molecular target: T1, P2Y purinoceptor 1; assay: Antagonist activity at human P2Y1R expressed in human 1321N1 cells assessed as inhibition of 2-MeSADP-induced increase in intracellular calcium mobilization at 10 uM; assay type: functional, cell-based
Procedure, shortened: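 hP2Y1R-expressing 1321N1 cells were kept in DMEM with 5% FBS and geneticin, grown overnight to about 60–80% confluency, and loaded with Calcium 4 dye for 1 h at room temperature without washing. Test compound at 10 µM was added 20 min before 2-MeSADP (30 nM; curves 10−9–10−5 M). Read-out was fluorescence (ex 485/em 525 nm), peak minus basal, in triplicate.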

P2Y purinoceptor 1 [3] = molecular target: T1, P2Y purinoceptor 1; assay: Displacement of [125I]MRS2500 from human P2Y1R expressed in Sf9 cell membrane at 20 uM
Procedure, shortened: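 Binding screen used hP2Y1R-expressing Sf9 cell membranes and about 0.2 nM [125I]MRS2500. Each test compound was applied at 20 µM, and the value is percent inhibition of specific radioligand binding.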

P2Y purinoceptor 1 [4] = molecular target: T1, P2Y purinoceptor 1; assay: Antagonist activity at human P2Y1R expressed in human 1321N1 cells assessed as inhibition of 2-MeSADP-induced increase in intracellular inositol phosphate generation; assay type: functional, cell-based
Procedure, shortened: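 In 1321N1 cells stably expressing hP2Y1R, cells were labeled 18–24 h at 37°C with 2-[3H]myo-inositol in inositol-free DMEM. Agonist-stimulated [3H]inositol phosphate accumulation was measured over 10 min at 37°C with 10 mM LiCl. Total inositol phosphates were separated by anion-exchange chromatography. IC50 is the mean of 3 independent concentration-effect curves.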

T1 sequence (P47900 whole entry): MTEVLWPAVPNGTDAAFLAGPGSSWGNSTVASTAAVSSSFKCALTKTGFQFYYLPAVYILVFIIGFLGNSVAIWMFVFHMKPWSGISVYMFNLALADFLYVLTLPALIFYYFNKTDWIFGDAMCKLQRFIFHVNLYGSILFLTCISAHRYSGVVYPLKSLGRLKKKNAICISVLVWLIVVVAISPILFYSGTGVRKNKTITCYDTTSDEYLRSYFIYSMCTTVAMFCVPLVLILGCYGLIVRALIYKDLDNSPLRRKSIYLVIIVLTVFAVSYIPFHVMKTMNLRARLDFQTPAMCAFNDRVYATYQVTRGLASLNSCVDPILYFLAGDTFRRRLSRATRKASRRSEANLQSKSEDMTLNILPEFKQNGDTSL

| SMILES | pKi (P2Y purinoceptor 1 [1]) | inhibition (P2Y purinoceptor 1 [2]) | inhibition (P2Y purinoceptor 1 [3]) | pIC50 (P2Y purinoceptor 1 [4]) |
| --- | --- | --- | --- | --- |
| COc1ccc(NC(=O)Nc2ccc(S(=O)(=O)Nc3onc(C)c3C)cc2)cc1OC | – | 9.1% | < 10% | – |
| Cc1noc(NS(=O)(=O)c2ccc(NC(=O)Nc3ccccc3)cc2)c1C | – | < 5% | < 10% | – |
| Cc1noc(NS(=O)(=O)c2ccc(NC(=O)Nc3cc(Cl)cc(Cl)c3)cc2)c1C | 4.57 | 17.6% | – | – |
| CCc1nnc(NS(=O)(=O)c2ccc(NC(=O)Nc3ccc(C(F)(F)F)cc3)cc2)s1 | 5.00 | – | – | – |
| Cc1noc(NS(=O)(=O)c2ccc(NC(=O)Nc3cc(F)cc(F)c3)cc2)c1C | ≤ 4.00 | 10.2% | – | – |
| CC1=C2C(=O)NC(SCC(=O)Nc3ccc(S(=O)(=O)NCCCC(=O)O)cc3)=NC2SC1C(=O)O (configuration not stated) | – | – | 30% | – |
| Cn1c(=O)[nH]c(=O)c2nc(NCCCO)n(CC(O)COc3ccccc3)c21 (configuration not stated) | – | – | 20% | – |
| COc1ccc(S(=O)(=O)NCC(c2ccc3c(c2)OCO3)N2CCN(C)CC2)cc1OC (configuration not stated) | – | – | 20% | – |
| O=C(CSC1=NC(=O)N(CCCN2CCOCC2)C2CCCC12)Nc1ccc2c(c1)OCO2 (configuration not stated) | – | – | 20% | – |
| CN(C)CCCN(C(=O)c1ccco1)c1nc2cc3c(cc2s1)OCO3 | – | – | 40% | – |

Now from value to compound:

| pKi (P2Y purinoceptor 1 [1]) | inhibition (P2Y purinoceptor 1 [2]) | inhibition (P2Y purinoceptor 1 [3]) | pIC50 (P2Y purinoceptor 1 [4]) | SMILES |
| --- | --- | --- | --- | --- |
| 4.35 | 32.7% | – | – | Cc1noc(NS(=O)(=O)c2ccc(NC(=O)Nc3ccc(C(F)(F)F)cc3)cc2)c1C |
| 4.38 | 31.3% | – | – | Cc1noc(NS(=O)(=O)c2ccc(NC(=O)Nc3ccc(F)c(Cl)c3)cc2)c1C |
| – | – | 20% | – | Cn1nnc2c(Cc3ccc(S(N)(=O)=O)cc3)ncnc21 |
| 4.89 | 36.8% | – | 6.85 | Cc1noc(NS(=O)(=O)c2ccc(NC(=O)Nc3ccc(Cl)c(Cl)c3)cc2)c1C |
| 5.22 | – | – | – | COc1cc(NS(=O)(=O)c2ccc(NC(=O)Nc3cccc(Cl)c3)cc2)nc(OC)n1 |
| – | 9.4% | < 10% | 6.89 | Cc1ccc(NC(=O)Nc2ccc(S(=O)(=O)Nc3onc(C)c3C)cc2)cc1C |
| – | – | 20% | – | Cc1cc(NC(=O)CSc2ccc3nnc(CCNS(=O)(=O)c4ccccc4)n3n2)no1 |
| ≤ 4.00 | 21.7% | – | – | Cc1noc(NS(=O)(=O)c2ccc(NC(=O)Nc3cccc(Cl)c3)cc2)c1C |
| – | 11.3% | < 10% | – | Cc1noc(NS(=O)(=O)c2ccc(NC(=O)Nc3ccc(F)c(F)c3)cc2)c1C |
| – | – | 20% | – | COc1ccc(S(=O)(=O)Nc2ccc3c(c2)C(=O)Nc2ccccc2O3)cc1OC |
